Assay results reported in BindingDB's records for doi:10.1021/jm030056e (Glaxosmithkline, 2003).

How the values were obtained:
[1] = target: cGMP-specific 3',5'-cyclic phosphodiesterase (Bos taurus, UniProt Q28156); test: Inhibitory activity against bovine PDE5 (phosphodiesterase-5).
[2] = target: cGMP-dependent 3',5'-cyclic phosphodiesterase (Homo sapiens, UniProt O00408); test: Inhibition of human recombinant PDE2 (phosphodiesterase 2)
Outline: (§1)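 Incubated 30 min at 30 °C under initial-velocity conditions (≤10-15% hydrolysis). Product separated on QAE Sephadex and counted by scintillation; final DMSO 2%.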

Phosphodiesterase = Phosphodiesterase (Bos taurus, UniProt E1BN64); test: Inhibition of bovine aorta PDE3 (phosphodiesterase 3); outline: as §1
Phosphodiesterase, sequence (E1BN64 whole entry): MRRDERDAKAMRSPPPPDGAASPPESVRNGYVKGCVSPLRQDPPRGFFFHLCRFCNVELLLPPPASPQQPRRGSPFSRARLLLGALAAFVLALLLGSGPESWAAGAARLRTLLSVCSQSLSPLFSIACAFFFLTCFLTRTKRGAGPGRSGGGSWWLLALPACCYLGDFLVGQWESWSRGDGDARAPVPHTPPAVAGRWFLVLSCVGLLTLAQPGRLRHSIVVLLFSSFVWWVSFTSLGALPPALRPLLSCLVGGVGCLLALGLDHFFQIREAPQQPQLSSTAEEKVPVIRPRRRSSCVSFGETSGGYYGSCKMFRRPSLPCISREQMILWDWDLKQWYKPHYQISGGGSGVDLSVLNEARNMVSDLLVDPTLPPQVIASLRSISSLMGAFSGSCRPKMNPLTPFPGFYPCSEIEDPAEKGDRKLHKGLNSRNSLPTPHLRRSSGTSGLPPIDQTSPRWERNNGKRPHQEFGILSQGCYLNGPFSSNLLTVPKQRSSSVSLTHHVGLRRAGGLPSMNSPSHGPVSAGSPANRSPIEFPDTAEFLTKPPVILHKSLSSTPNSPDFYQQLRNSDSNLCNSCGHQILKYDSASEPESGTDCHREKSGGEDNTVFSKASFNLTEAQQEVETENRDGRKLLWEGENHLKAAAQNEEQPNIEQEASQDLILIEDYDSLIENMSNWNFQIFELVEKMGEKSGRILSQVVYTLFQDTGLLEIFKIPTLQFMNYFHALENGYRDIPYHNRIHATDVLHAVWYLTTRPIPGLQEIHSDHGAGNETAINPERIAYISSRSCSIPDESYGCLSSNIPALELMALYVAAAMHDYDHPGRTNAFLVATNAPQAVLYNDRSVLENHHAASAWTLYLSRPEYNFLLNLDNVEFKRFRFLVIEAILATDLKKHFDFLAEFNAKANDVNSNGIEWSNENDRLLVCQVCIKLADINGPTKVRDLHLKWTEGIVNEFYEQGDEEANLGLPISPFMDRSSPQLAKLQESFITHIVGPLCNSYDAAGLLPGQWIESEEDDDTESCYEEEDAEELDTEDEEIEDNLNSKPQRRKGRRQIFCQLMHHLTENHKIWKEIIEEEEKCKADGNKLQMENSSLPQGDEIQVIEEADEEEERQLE

cGMP-dependent 3',5'-cyclic phosphodiesterase, sequence (O00408 whole entry): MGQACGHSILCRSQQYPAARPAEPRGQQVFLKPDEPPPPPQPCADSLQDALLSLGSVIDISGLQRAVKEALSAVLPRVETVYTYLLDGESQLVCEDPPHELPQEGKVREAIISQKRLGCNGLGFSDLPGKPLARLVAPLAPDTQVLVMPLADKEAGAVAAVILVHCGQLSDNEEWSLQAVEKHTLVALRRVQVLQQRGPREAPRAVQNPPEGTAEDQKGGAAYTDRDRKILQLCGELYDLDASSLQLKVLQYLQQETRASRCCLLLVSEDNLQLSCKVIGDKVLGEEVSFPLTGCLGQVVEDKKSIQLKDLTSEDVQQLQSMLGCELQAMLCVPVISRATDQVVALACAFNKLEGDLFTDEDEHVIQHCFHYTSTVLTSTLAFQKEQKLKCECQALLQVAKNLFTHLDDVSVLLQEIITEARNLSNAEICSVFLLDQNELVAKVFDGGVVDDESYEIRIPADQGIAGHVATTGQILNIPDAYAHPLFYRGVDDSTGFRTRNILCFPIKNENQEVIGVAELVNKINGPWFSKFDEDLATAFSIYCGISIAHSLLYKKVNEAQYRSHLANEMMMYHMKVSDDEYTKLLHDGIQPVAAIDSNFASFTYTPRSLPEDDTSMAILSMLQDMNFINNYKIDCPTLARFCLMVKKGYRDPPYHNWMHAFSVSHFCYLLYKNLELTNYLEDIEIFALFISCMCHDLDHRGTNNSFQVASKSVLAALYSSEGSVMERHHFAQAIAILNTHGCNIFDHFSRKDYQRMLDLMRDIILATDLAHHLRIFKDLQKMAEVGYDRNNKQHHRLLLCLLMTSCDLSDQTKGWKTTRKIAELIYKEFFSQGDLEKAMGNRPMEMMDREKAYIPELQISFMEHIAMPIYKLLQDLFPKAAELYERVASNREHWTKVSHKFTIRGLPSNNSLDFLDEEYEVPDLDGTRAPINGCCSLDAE

COc1ccc([C@H]2c3[nH]c4ccccc4c3Cc3c(O)n(CCN4CCCC4)c(=O)n32)cc1
IC50 [1]: 100 nM

COc1ccc([C@@H]2c3[nH]c4ccccc4c3Cc3c(O)n(Cc4ccccc4)c(=O)n32)cc1 [(3aR,10R)-2-Benzyl-10-(4-methoxy-phenyl)-3a,4,9,10-tetrahydro-2,9,10a-triaza-cyclopenta[b]fluorene-1,3-dione]
IC50 [2]: > 10000 nM | IC50 (Phosphodiesterase): > 10000 nM

CCCCn1c(O)c2n(c1=O)[C@H](c1ccc(OC)cc1)c1[nH]c3ccccc3c1C2 [(3aR,10R)-2-Butyl-10-(4-methoxy-phenyl)-3a,4,9,10-tetrahydro-2,9,10a-triaza-cyclopenta[b]fluorene-1,3-dione]
IC50 [2]: > 10000 nM | IC50 (Phosphodiesterase): > 10000 nM

CCCCn1c(O)c2n(c1=O)[C@H](c1ccoc1)c1[nH]c3ccccc3c1C2 [(3aR,10R)-2-Butyl-10-furan-3-yl-3a,4,9,10-tetrahydro-2,9,10a-triaza-cyclopenta[b]fluorene-1,3-dione]
IC50 [1]: 100 nM

COc1ccc([C@@H]2c3[nH]c4ccccc4c3Cc3c(O)n(C4CCCCC4)c(=O)n32)cc1 [(3aR,10R)-2-Cyclohexyl-10-(4-methoxy-phenyl)-3a,4,9,10-tetrahydro-2,9,10a-triaza-cyclopenta[b]fluorene-1,3-dione]
IC50 [1]: 7 nM | IC50 [2]: > 10000 nM

COc1ccc([C@H]2c3[nH]c4ccccc4c3Cc3c(O)n(CCN(C)C)c(=O)n32)cc1 [(3aR,10S)-2-(2-Dimethylamino-ethyl)-10-(4-methoxy-phenyl)-3a,4,9,10-tetrahydro-2,9,10a-triaza-cyclopenta[b]fluorene-1,3-dione]
IC50 [1]: 30 nM

CCCCn1c(O)c2n(c1=O)[C@@H](c1ccc(OC)cc1)c1[nH]c3ccccc3c1C2 [(3aR,10S)-2-Butyl-10-(4-methoxy-phenyl)-3a,4,9,10-tetrahydro-2,9,10a-triaza-cyclopenta[b]fluorene-1,3-dione]
IC50 [2]: > 10000 nM | IC50 (Phosphodiesterase): > 10000 nM

COc1ccc([C@H]2c3[nH]c4ccccc4c3Cc3c(O)n(Cc4cccnc4)c(=O)n32)cc1 [(3aR,10S)-10-(4-Methoxy-phenyl)-2-pyridin-3-ylmethyl-3a,4,9,10-tetrahydro-2,9,10a-triaza-cyclopenta[b]fluorene-1,3-dione]
IC50 [1]: 20 nM

COc1ccc([C@H]2c3[nH]c4ccccc4c3Cc3c(O)[nH]c(=O)n32)cc1 [(3aR,10S)-10-(4-Methoxy-phenyl)-3a,4,9,10-tetrahydro-2,9,10a-triaza-cyclopenta[b]fluorene-1,3-dione]
IC50 [1]: 20 nM

CCCCn1c(O)c2n(c1=O)[C@H](c1ccncc1)c1[nH]c3ccccc3c1C2 [Cis-2-Butyl-10-pyridin-4-yl-3a,4,9,10-tetrahydro-2,9,10a-triaza-cyclopenta[b]fluorene-1,3-dione]
IC50 [1]: 300 nM

CCCCn1c(O)c2n(c1=O)[C@H](c1ccsc1)c1[nH]c3ccccc3c1C2 [Cis-2-Butyl-10-thiophen-3-yl-3a,4,9,10-tetrahydro-2,9,10a-triaza-cyclopenta[b]fluorene-1,3-dione]
IC50 [1]: 30 nM
